From ChEMBL document CHEMBL1153156, “Pyrrole derivatives as potent inhibitors of lymphocyte-specific kinase: Structure, synthesis, and SAR” (Bioorg Med Chem Lett, 2010)

Key:
[1] = target: Tyrosine-protein kinase Lck (Homo sapiens) (UniProt P06239); test: Inhibition of human recombinant Lck expressed in insect cells by Packard topcount method
Outline: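 Lck (5 ng/well) incubated with compound in 50 mM Hepes, 50 mM KCl, 25 mM MgCl₂, 5 mM MnCl₂, Na₃VO₄, 0.01% CHAPS, 1 mM DTT. Poly(Glu-Tyr) 4:1 substrate, ATP and ³³P-ATP added; 25 °C, 60 min. Stopped with 100 mM phosphoric acid, filtered onto membrane, scintillation counted. IC₅₀ from eight-point half-log curves; mean of at least two independent experiments.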

[2] = Immunosuppressive activity in C57BL6/J mouse T cells cocultured with mitomycin C-treated BALB/c spleen cells assessed as inhibition of [3H]thymidine incorporation after 72 hrs by mixed lymphocyte reaction assay; assay type: functional
Outline: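 Nylon-wool-purified splenic and lymph node T cells from C57BL/6 mice (3 × 10⁵/well) cocultured with mitomycin-C-treated BALB/c spleen cells (2 × 10⁵/well), 37 °C, 5% CO₂, 72 h. Compounds added at culture start. ³H-thymidine pulse for last 4 h, incorporation counted. IC₅₀ from nine-point half-log concentration–response curves; mean of at least two independent experiments.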

[3] = Inhibition of CAMK2
[4] = target: T1, Tyrosine-protein kinase ZAP-70 (Homo sapiens, UniProt P43403); test: Inhibition of ZAP70
T1 sequence (P43403 whole entry): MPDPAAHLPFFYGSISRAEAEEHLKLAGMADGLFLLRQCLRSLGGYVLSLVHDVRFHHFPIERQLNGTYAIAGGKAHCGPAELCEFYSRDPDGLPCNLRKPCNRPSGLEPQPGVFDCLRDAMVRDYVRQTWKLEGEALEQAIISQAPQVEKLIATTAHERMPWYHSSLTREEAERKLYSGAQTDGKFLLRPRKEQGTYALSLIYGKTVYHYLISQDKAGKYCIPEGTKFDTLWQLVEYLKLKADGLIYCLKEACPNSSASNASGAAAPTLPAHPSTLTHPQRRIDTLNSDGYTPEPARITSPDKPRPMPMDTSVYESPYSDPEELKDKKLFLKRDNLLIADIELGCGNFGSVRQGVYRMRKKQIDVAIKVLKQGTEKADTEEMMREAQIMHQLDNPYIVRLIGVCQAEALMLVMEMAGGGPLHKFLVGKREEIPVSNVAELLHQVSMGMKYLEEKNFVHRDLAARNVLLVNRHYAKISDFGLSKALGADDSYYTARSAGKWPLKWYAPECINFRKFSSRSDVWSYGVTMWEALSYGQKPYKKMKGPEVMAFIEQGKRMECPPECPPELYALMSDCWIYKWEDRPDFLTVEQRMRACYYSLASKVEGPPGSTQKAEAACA

[5] = target: Tyrosine-protein kinase CSK (Homo sapiens, UniProt P41240); test: Inhibition of Csk
Chain of Tyrosine-protein kinase CSK (P41240 whole entry): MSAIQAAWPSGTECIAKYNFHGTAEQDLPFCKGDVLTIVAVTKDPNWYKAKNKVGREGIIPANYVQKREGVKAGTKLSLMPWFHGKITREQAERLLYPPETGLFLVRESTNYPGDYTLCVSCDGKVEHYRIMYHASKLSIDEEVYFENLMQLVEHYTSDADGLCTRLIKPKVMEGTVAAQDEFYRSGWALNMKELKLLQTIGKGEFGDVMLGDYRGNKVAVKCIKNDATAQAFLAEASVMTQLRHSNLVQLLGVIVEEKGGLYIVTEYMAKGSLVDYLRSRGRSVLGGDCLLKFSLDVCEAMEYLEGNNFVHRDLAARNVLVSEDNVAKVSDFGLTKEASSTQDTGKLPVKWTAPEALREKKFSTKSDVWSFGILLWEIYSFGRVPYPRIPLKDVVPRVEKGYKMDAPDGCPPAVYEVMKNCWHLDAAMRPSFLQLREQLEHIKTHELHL

[6] = Inhibition of PKC
[7] = target: Tyrosine-protein kinase ABL1 (Homo sapiens, UniProt P00519); test: Inhibition of Abl
Chain of Tyrosine-protein kinase ABL1 (P00519 whole entry): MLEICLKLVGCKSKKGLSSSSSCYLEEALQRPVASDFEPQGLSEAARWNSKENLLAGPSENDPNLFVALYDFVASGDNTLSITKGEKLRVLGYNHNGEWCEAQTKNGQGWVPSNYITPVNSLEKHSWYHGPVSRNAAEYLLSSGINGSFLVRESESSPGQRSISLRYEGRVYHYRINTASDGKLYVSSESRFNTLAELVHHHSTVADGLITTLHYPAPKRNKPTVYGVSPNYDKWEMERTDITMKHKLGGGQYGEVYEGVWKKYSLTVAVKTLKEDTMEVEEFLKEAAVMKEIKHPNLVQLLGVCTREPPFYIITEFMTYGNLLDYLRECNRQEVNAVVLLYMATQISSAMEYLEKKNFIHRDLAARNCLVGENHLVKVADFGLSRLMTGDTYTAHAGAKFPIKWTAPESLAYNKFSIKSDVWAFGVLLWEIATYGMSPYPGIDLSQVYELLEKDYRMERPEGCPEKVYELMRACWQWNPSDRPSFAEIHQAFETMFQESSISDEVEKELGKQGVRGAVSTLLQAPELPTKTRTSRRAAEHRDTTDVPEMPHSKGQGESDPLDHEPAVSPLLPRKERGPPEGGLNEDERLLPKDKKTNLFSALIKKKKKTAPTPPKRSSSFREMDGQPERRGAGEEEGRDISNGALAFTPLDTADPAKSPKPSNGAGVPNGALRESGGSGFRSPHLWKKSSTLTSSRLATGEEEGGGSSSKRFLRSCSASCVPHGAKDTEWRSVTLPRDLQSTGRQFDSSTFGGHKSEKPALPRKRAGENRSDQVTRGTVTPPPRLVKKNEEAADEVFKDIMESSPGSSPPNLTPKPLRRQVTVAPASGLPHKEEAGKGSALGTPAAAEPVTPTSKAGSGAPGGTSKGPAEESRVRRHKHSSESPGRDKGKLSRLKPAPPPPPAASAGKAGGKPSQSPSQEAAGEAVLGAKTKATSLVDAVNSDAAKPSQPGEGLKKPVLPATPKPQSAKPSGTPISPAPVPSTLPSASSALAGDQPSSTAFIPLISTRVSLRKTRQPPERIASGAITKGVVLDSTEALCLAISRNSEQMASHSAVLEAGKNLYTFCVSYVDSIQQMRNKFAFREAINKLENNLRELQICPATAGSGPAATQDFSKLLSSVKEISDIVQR

[8] = Selectivity ratio of IC50 for Csk to IC50 for human recombinant Lck
[9] = target: Proto-oncogene tyrosine-protein kinase Src (Homo sapiens, UniProt P12931); test: Inhibition of Src
Chain of Proto-oncogene tyrosine-protein kinase Src (P12931 2-536 limits assumed): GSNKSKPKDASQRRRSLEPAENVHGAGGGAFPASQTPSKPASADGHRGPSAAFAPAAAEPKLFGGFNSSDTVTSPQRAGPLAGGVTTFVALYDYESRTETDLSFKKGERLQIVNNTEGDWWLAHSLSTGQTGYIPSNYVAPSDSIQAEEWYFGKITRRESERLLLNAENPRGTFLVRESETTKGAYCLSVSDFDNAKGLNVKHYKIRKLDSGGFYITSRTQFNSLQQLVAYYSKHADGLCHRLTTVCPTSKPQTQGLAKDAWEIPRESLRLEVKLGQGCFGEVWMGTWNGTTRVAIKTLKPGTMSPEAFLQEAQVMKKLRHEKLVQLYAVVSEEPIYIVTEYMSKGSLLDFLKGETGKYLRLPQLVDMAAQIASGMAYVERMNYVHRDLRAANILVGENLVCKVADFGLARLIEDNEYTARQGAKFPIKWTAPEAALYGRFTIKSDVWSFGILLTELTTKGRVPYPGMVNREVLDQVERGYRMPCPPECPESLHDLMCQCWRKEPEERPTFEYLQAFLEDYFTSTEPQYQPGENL

[10] = target: Cyclin-dependent kinase 1 (Homo sapiens, UniProt P06493); test: Inhibition of CDK1
Chain of Cyclin-dependent kinase 1 (P06493 whole entry): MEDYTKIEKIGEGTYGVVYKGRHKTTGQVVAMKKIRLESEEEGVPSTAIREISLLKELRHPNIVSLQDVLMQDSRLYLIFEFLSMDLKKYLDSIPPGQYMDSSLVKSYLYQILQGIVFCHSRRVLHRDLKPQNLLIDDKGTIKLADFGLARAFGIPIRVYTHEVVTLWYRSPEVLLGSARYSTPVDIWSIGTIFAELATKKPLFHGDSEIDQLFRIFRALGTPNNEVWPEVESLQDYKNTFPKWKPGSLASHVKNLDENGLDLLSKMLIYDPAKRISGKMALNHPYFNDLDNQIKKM

[11] = Inhibition of PKA
[12] = target: RAC-alpha serine/threonine-protein kinase (Homo sapiens, UniProt P31749); test: Inhibition of PKB
Chain of RAC-alpha serine/threonine-protein kinase (P31749 whole entry): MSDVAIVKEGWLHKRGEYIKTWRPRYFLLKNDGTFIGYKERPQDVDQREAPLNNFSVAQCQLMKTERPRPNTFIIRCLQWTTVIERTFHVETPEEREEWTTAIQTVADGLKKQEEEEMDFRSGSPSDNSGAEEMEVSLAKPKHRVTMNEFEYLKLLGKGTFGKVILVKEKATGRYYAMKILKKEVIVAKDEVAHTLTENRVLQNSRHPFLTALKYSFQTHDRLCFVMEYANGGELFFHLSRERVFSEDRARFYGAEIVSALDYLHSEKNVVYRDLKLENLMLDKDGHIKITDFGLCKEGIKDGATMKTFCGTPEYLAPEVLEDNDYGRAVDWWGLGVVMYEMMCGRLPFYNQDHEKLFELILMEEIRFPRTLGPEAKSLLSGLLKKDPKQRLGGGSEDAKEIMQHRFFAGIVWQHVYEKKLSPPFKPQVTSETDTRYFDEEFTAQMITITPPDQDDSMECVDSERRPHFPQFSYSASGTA

[13] = Selectivity ratio of IC50 for Src to IC50 for human recombinant Lck
[14] = target: Dual specificity mitogen-activated protein kinase kinase 1 (Homo sapiens, UniProt Q02750); test: Inhibition of MEK1
Chain of Dual specificity mitogen-activated protein kinase kinase 1 (Q02750 whole entry): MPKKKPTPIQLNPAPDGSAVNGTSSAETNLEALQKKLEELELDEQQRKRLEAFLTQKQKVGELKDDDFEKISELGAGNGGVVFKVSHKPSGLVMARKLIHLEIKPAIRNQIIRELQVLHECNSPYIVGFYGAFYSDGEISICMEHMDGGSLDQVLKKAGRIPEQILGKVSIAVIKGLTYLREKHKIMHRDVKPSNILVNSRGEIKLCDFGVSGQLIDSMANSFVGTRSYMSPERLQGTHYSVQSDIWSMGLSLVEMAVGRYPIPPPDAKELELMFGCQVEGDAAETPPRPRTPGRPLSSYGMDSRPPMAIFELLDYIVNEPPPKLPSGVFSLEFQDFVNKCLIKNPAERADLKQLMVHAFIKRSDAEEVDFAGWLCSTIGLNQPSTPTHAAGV

Chain of Tyrosine-protein kinase Lck (Homo sapiens) (P06239 2-509 limits assumed): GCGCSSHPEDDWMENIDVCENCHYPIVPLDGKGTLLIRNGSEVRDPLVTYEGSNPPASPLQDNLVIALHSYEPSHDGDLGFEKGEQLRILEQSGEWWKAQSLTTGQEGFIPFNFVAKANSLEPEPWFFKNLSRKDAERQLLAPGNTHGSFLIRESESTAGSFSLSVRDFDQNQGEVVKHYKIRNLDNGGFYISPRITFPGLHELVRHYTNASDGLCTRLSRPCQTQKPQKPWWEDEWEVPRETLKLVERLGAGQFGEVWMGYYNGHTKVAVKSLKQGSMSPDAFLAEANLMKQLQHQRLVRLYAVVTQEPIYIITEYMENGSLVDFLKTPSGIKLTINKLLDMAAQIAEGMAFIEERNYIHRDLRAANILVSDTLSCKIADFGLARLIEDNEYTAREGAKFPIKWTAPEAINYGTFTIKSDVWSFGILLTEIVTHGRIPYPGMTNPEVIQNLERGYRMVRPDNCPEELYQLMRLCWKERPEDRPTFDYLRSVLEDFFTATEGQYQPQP

SMILES	C50 [1] [nM]	IC50 [2] [nM]	further results
COc1ccc(-c2[nH]c(C(=O)c3c(F)cccc3F)c(N)c2C(N)=O)cc1	> 100	–	–
NC(=O)c1c(-c2ccc(Oc3ccccc3)cc2)[nH]c(C(=O)c2ccc(F)cc2)c1N	10	–	–
Cc1ccc(C(=O)c2[nH]c(-c3ccc(Oc4ccccc4)cc3)c(C(N)=O)c2N)cc1	2.8	180	–
NC(=O)c1c(-c2ccc(Oc3ncccn3)cc2)[nH]c(C(=O)c2c(F)cccc2F)c1N	> 100	–	–
COc1ccccc1C(=O)c1[nH]c(-c2ccc(Oc3ccccc3)cc2)c(C(N)=O)c1N	9.4	–	–
Cc1cccc(C(=O)c2[nH]c(-c3ccc(Oc4ccccc4)cc3)c(C(N)=O)c2N)c1	4	420	–
CN(Cc1c(Cl)cccc1Cl)c1ccc(-c2[nH]c(C(=O)c3c(F)cccc3F)c(N)c2C(N)=O)cc1	92	>1000	–
NC(=O)c1c(-c2ccc(NCc3cc(Cl)ccc3Cl)cc2)[nH]c(C(=O)c2c(F)cccc2F)c1N	93	–	–
NC(=O)c1c(-c2ccc(NCc3ccccc3)cc2)[nH]c(C(=O)c2c(F)cccc2F)c1N	6.4	–	–
NC(=O)c1c(-c2ccc(Oc3ccccc3)cc2)[nH]c(C(=O)c2cccc(Cl)c2)c1N	6.3	–	–
NC(=O)c1c(-c2ccc(Oc3ccccc3)cc2)[nH]c(C(=O)c2ccccc2Br)c1N	2.5	150	–
NC(=O)c1c(-c2ccc(Oc3ccccc3)cc2)[nH]c(C(=O)c2ccc(Cl)cc2Cl)c1N	2.3	–	–
NC(=O)c1c(-c2ccc(Oc3ccccc3)cc2)[nH]c(C(=O)c2ccccc2C(F)(F)F)c1N	3.5	68	–
NC(=O)c1c(-c2ccc(Oc3ccccc3)cc2)[nH]c(C(=O)c2c(F)cc(F)cc2F)c1N	1.8	62	–
Cc1cccc(Cl)c1CNc1ccc(-c2[nH]c(C(=O)c3c(F)cccc3F)c(N)c2C(N)=O)cc1	3.6	56	–
NC(=O)c1c(-c2ccc(Oc3ccccc3)cc2)[nH]c(C(=O)c2cccc(F)c2)c1N	5	–	–
NC(=O)c1c(-c2ccc(Oc3ccccc3)cc2)[nH]c(C(=O)c2ccccc2F)c1N	1.5	–	–
NC(=O)c1c(-c2ccc(Oc3ccccc3)cc2)[nH]c(C(=O)c2ccc(Br)cc2)c1N	5.9	–	–
Cc1ccccc1C(=O)c1[nH]c(-c2ccc(Oc3ccccc3)cc2)c(C(N)=O)c1N	2.7	180	–

SMILES	C50 [1] [nM]	IC50 [2] [nM]	further results
NC(=O)c1c(-c2ccc(Oc3ccccc3)cc2)[nH]c(C(=O)c2cc(Cl)ccc2Cl)c1N	19	–	–
Cc1ccc(C)c(C(=O)c2[nH]c(-c3ccc(Oc4ccccc4)cc3)c(C(N)=O)c2N)c1	10	–	–
NC(=O)c1c(-c2ccc(NCC3CCCCC3)cc2)[nH]c(C(=O)c2c(F)cccc2F)c1N	74	–	–
NC(=O)c1c(-c2ccc(Oc3ccccc3)cc2)[nH]c(C(=O)c2ccc(Oc3ccccc3)cc2)c1N	49	–	–
Cc1cccc(C(=O)c2[nH]c(-c3ccc(Oc4ccccc4)cc3)c(C(N)=O)c2N)c1C	2.6	110	–
NC(=O)c1c(-c2ccc(Oc3ccccc3)cc2)[nH]c(C(=O)c2ccccc2Cl)c1N	1.8	69	–
NC(=O)c1c(-c2ccc(Oc3ccccc3)cc2)[nH]c(C(=O)c2cccc(Br)c2)c1N	6.2	–	–
NC(=O)c1c(-c2ccc(NCc3c(Cl)cccc3Cl)cc2)[nH]c(C(=O)c2c(F)cccc2F)c1N	0.92	31	–
NC(=O)c1c(-c2ccc(Oc3ccccc3)cc2)[nH]c(C(=O)c2ccccc2)c1N	11	–	–
Cc1ccc(C(=O)c2[nH]c(-c3ccc(Oc4ccccc4)cc3)c(C(N)=O)c2N)c(C)c1	1.8	–	–
NC(=O)c1c(-c2ccc(OCc3ccccc3)cc2)[nH]c(C(=O)c2c(F)cccc2F)c1N	6.1	>1000	–
Cc1cc(C)cc(C(=O)c2[nH]c(-c3ccc(Oc4ccccc4)cc3)c(C(N)=O)c2N)c1	13	–	–
NC(=O)c1c(-c2ccc(Oc3ccccc3)cc2)[nH]c(C(=O)c2ccc(Cl)cc2)c1N	7	–	–
NC(=O)c1c(-c2ccc(NC(=O)c3ccccc3)cc2)[nH]c(C(=O)c2c(F)cccc2F)c1N	> 100	–	–
NC(=O)c1c(-c2ccc(Oc3ccccc3)cc2)[nH]c(C(=O)c2cccc(Cl)c2Cl)c1N	1.2	45	–
NC(=O)c1c(-c2ccc(Oc3ccccc3)cc2)[nH]c(C(=O)c2cc(Cl)cc(Cl)c2)c1N	38	–	–
NC(=O)c1c(-c2ccc(Oc3ccccc3)cc2)[nH]c(C(=O)c2c(F)cccc2F)c1N	1.3	31	IC50 [3]: > 10 µM; IC50 [4]: > 10 µM; IC50 [5]: 4.5 nM; IC50 [6]: > 10 µM; IC50 [7]: > 10 µM; Ratio IC50 [8]: > 3; IC50 [9]: 23 nM; IC50 [10]: > 10 µM; IC50 [11]: > 10 µM; IC50 [12]: > 10 µM; Ratio IC50 [13]: > 17; IC50 [14]: > 10 µM
NC(=O)c1c(-c2ccc(OCc3c(Cl)cccc3Cl)cc2)[nH]c(C(=O)c2c(F)cccc2F)c1N	> 100	>1000	–
NC(=O)c1c(-c2ccc(N)cc2)[nH]c(C(=O)c2c(F)cccc2F)c1N	> 100	>1000	–
